Assay results taken from ChEMBL document CHEMBL1154645, “Aza-peptidyl Michael acceptor and epoxide inhibitors--potent and selective inhibitors of Schistosoma mansoni and Ixodes ricinus legumains (asparaginyl endopeptidases)” (J Med Chem, 2009).

Legend:
[1] = Inhibition of Schistosoma mansoni asparaginyl endopeptidase
Procedure, shortened: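 Recombinant S. mansoni legumain zymogen expressed in Pichia pastoris and activated before use. Assay buffer was 0.1 M citrate-phosphate with 4 mM DTT at pH 6.8, with under 1% DMSO. The substrate was Cbz-Ala-Ala-[…]-AMC at a final 10 μM, and activity was read as AMC release.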

Legumain-like protease = molecular target: T1, Legumain-like protease (Ixodes ricinus, UniProt Q6PRC7); experiment: Inhibition of Ixodes ricinus asparaginyl endopeptidases
T1 sequence (Q6PRC7 whole entry): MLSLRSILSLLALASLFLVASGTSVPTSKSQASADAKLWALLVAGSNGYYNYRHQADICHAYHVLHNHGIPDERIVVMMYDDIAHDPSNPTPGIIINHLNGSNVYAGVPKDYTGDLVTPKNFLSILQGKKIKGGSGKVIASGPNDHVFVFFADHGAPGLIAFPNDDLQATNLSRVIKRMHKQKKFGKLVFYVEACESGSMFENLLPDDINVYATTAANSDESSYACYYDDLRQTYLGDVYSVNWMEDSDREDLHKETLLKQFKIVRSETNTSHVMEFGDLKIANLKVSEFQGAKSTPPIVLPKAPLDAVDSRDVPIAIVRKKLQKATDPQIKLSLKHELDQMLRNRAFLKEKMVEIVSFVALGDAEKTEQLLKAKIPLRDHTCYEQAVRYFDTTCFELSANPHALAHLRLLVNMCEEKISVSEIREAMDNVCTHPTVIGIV
Procedure, shortened: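 Recombinant I. ricinus legumain zymogen expressed in Pichia pastoris, then activated. Substrate: Cbz-Ala-Ala-[…]-AMC at 10 μM final, with fluorogenic AMC release as the read-out.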

IC50 [1]	IC50 (Legumain-like protease)	SMILES	IC50 ([1]; read-out: IC50) [nM]	IC50 (Legumain-like protease; read-out: IC50) [nM]
–	–	C[C@H](NC(=O)[C@@H](C)NC(=O)N1CCCCC1)C(=O)NN(CC(N)=O)C(=O)/C=C/C(=O)NCCc1ccccc1	750	400
–	–	C[C@H](NC(=O)[C@@H](C)NC(=O)N1CCNCC1)C(=O)NN(CC(N)=O)C(=O)/C=C/C(=O)OCc1ccccc1	250	13
Not Active	Not Active	C[C@H](NC(=O)[C@H](C)NC(=O)N1CCOCC1)C(=O)NN(CC(N)=O)C(=O)OCc1ccccc1	–	–
Not Active	Not Active	C[C@H](NC(=O)N1CCOCC1)C(=O)NN(CC(N)=O)C(=O)/C=C/C(=O)NCc1ccco1	–	–
Not Active	Not Active	C=C/C=C(\C)CNC(=O)N(CC(N)=O)NC(=O)[C@H](C)NC(=O)N1CCN(C(=O)OCc2ccccc2)CC1	–	–
–	–	C[C@H](NC(=O)[C@@H](C)NC(=O)N1CCNCC1)C(=O)NN(CC(N)=O)C(=O)/C=C/C(=O)N(C)Cc1cccc2ccccc12	40	3.8
–	–	C[C@H](NC(=O)[C@@H](C)NC(=O)N1CCNCC1)C(=O)NN(CC(N)=O)C(=O)/C=C/C(=O)N(Cc1ccccc1)Cc1ccccc1	90	31
–	–	C[C@H](NC(=O)[C@H](C)NC(=O)N1CCCCC1)C(=O)NN(CC(N)=O)C(=O)/C=C/C(=O)N(Cc1ccccc1)Cc1ccccc1	80	17
–	–	C[C@H](NC(=O)[C@@H](C)NC(=O)N1CCN(C(=O)OC(C)(C)C)CC1)C(=O)NN(CC(N)=O)C(=O)/C=C/C(=O)OCc1ccccc1	45	7.5
–	–	C[C@H](NC(=O)[C@@H](C)NC(=O)N1CCN(C(=O)OC(C)(C)C)CC1)C(=O)NN(CC(N)=O)C(=O)/C=C/C(=O)N(C)Cc1cccc2ccccc12	58	20
–	–	CCOC(=O)/C=C/C(=O)N(CC(N)=O)NC(=O)[C@H](C)NC(=O)[C@@H](C)NC(=O)N1CCN(C(=O)OCc2ccccc2)CC1	–	0.14
–	–	CC(C)[C@H](NC(=O)[C@@H](C)NC(=O)OCc1ccccc1)C(=O)NN(CC(N)=O)C(=O)/C=C/C(=O)NCc1cccc2ccccc12	1050	350
–	–	CCOC(=O)/C=C/C(=O)N(CC(N)=O)NC(=O)[C@@H](NC(=O)[C@@H](C)NC(=O)OCc1ccccc1)C(C)C	100	65
–	–	C[C@H](NC(=O)N1CCN(C(=O)OCc2ccccc2)CC1)C(=O)NN(CC(N)=O)C(=O)/C=C/C(=O)N1CCc2ccccc2C1	750	800
–	–	C[C@H](NC(=O)[C@@H](C)NC(=O)N1CCOCC1)C(=O)NN(CC(N)=O)C(=O)/C=C/C(=O)N(Cc1cccc2ccccc12)Cc1cccc2ccccc12	45	3.3
–	–	C[C@H](NC(=O)N1CCN(C(=O)OCc2ccccc2)CC1)C(=O)NN(CC(N)=O)C(=O)/C=C/C(=O)N1CCCc2ccccc21	750	850
Not Active	Not Active	C[C@H](NC(=O)N1CCOCC1)C(=O)NN(CC(N)=O)C(=O)/C=C/C(=O)NC1CC1	–	–
Not Active	Not Active	C[C@H](NC(=O)N1CCOCC1)C(=O)NN(CC(N)=O)C(=O)Nc1cccc2ccccc12	–	–
–	–	C[C@H](NC(=O)N1CCOCC1)C(=O)NN(CC(N)=O)C(=O)/C=C/C(=O)N1CCc2ccccc2C1	750	600
–	–	CCOC(=O)/C=C/C(=O)N(CC(N)=O)NC(=O)[C@H](C)NC(=O)[C@@H](C)NC(=O)N1CCCCC1	80	15
Not Active	Not Active	C[C@H](NC(=O)N1CCOCC1)C(=O)NN(CC(N)=O)C(=O)CCc1ccccc1	–	–
–	–	C[C@H](NC(=O)[C@@H](C)NC(=O)N1CCN(C(=O)OC(C)(C)C)CC1)C(=O)NN(CC(N)=O)C(=O)/C=C/C(=O)N(Cc1ccccc1)Cc1ccccc1	45	30
–	–	CCOC(=O)/C=C/C(=O)N(CC(N)=O)NC(=O)OC(C)(C)C	> 2000	750
–	–	CCOC(=O)/C=C/C(=O)N(CC(N)=O)NC(=O)[C@H](C)NC(=O)[C@@H](C)NC(=O)N1CCN(C(=O)OC(C)(C)C)CC1	80	8.5

IC50 [1]	IC50 (Legumain-like protease)	SMILES	IC50 ([1]; read-out: IC50) [nM]	IC50 (Legumain-like protease; read-out: IC50) [nM]
Not Active	Not Active	CC(C)(C)OC(=O)NN(CC(N)=O)C(=O)/C=C/C(=O)NCC1CCCCC1	–	–
–	Not Active	C[C@H](NC(=O)N1CCOCC1)C(=O)NN(CC(N)=O)C(=O)/C=C/C(=O)NCCCc1ccccc1	> 2000	–
Not Active	Not Active	CC(C)(C)OC(=O)NN(CC(N)=O)C(=O)/C=C/C(=O)NCCCc1ccccc1	–	–
–	–	CCOC(=O)/C=C/C(=O)N(CC(N)=O)NC(=O)[C@@H](NC(=O)[C@@H](C)NC(=O)OCc1ccccc1)[C@@H](C)CC	280	0.52
Not Active	Not Active	C[C@H](NC(=O)N1CCCCC1)C(=O)NN(CC(N)=O)C(=O)Nc1ccccc1Oc1ccccc1	–	–
–	–	C[C@H](NC(=O)[C@@H](C)NC(=O)N1CCOCC1)C(=O)NN(CC(N)=O)C(=O)/C=C/C(=O)N1CCc2ccccc2C1	103	65
–	–	C[C@H](NC(=O)N1CCCCC1)C(=O)NN(CC(N)=O)C(=O)/C=C/C(=O)N1CCc2ccccc2C1	600	150
–	–	CCOC(=O)/C=C/C(=O)N(CC(N)=O)NC(=O)[C@H](C)NC(=O)[C@@H](C)NC(=O)N1CCNCC1	300	8.5
–	–	CCOC(=O)/C=C/C(=O)N(CC(N)=O)NC(=O)[C@H](C)NC(=O)[C@@H](C)NC(=O)N1CCOCC1	101	0.23
–	–	C[C@H](NC(=O)[C@@H](C)NC(=O)N1CCN(C(=O)OCc2ccccc2)CC1)C(=O)NN(CC(N)=O)C(=O)/C=C/C(=O)N(C)Cc1cccc2ccccc12	70	0.35
–	–	C[C@H](NC(=O)[C@@H](C)NC(=O)N1CCN(C(=O)OCc2ccccc2)CC1)C(=O)NN(CC(N)=O)C(=O)/C=C/C(=O)N(Cc1cccc2ccccc12)Cc1cccc2ccccc12	50	0.37
–	–	CC(C)[C@H](NC(=O)[C@@H](C)NC(=O)OCc1ccccc1)C(=O)NN(CC(N)=O)C(=O)/C=C/C(=O)N1CCCc2ccccc21	138	13
–	–	COc1ccc(CNC(=O)/C=C/C(=O)N(CC(N)=O)NC(=O)[C@H](C)NC(=O)N2CCOCC2)cc1OC	> 2000	> 2000
–	–	C[C@H](NC(=O)[C@@H](C)NC(=O)N1CCN(C(=O)OC(C)(C)C)CC1)C(=O)NN(CC(N)=O)C(=O)/C=C/C(=O)N(Cc1cccc2ccccc12)Cc1cccc2ccccc12	68	5
Not Active	Not Active	CC(C)(C)OC(=O)NN(CC(N)=O)C(=O)/C=C/C(=O)NCc1ccccc1	–	–
–	–	C[C@H](NC(=O)[C@H](C)NC(=O)N1CCCCC1)C(=O)NN(CC(N)=O)C(=O)/C=C/C(=O)N(Cc1cccc2ccccc12)Cc1cccc2ccccc12 (relative stereo)	57	8
–	–	C[C@H](NC(=O)[C@@H](C)NC(=O)N1CCNCC1)C(=O)NN(CC(N)=O)C(=O)/C=C/C(=O)N(Cc1cccc2ccccc12)Cc1cccc2ccccc12 (relative stereo)	70	2.6
–	–	CC(NC(=O)N1CCCCC1)C(=O)N[C@@H](C)C(=O)NN(CC(N)=O)C(=O)[C@H]1O[C@@H]1C(=O)N(Cc1ccccc1)Cc1ccccc1 (single isomer, unassigned)	72	12
–	–	CC(NC(=O)N1CCCCC1)C(=O)N[C@@H](C)C(=O)NN(CC(N)=O)C(=O)[C@H]1O[C@@H]1C(=O)NCc1cccc2ccccc12 (single isomer, unassigned)	160	8.5
–	–	CC(NC(=O)N1CCN(C(=O)OC(C)(C)C)CC1)C(=O)N[C@@H](C)C(=O)NN(CC(N)=O)C(=O)[C@H]1O[C@@H]1C(=O)N(Cc1ccccc1)Cc1ccccc1 (single isomer, unassigned)	80	270
–	–	CCOC(=O)[C@H]1O[C@@H]1C(=O)N(CC(N)=O)NC(=O)[C@H](C)NC(=O)C(C)NC(=O)N1CCCCC1 (single isomer, unassigned)	220	30
–	–	CC(NC(=O)N1CCOCC1)C(=O)N[C@@H](C)C(=O)NN(CC(N)=O)C(=O)[C@H]1O[C@@H]1C(=O)NCc1cccc2ccccc12 (single isomer, unassigned)	60	6
–	–	CC(NC(=O)N1CCOCC1)C(=O)N[C@@H](C)C(=O)NN(CC(N)=O)C(=O)[C@H]1O[C@@H]1C(=O)N(Cc1ccccc1)Cc1ccccc1 (single isomer, unassigned)	90	1.7
–	–	CC(NC(=O)N1CCNCC1)C(=O)N[C@@H](C)C(=O)NN(CC(N)=O)C(=O)[C@H]1O[C@@H]1C(=O)N(Cc1ccccc1)Cc1ccccc1 (single isomer, unassigned)	150	11

SMILES	IC50 [1]	IC50 (Legumain-like protease)	IC50 ([1]; read-out: IC50) [nM]	IC50 (Legumain-like protease; read-out: IC50) [nM]
C[C@H](NC(=O)[C@@H](C)NC(=O)N1CCOCC1)C(=O)NN(CC(N)=O)C(=O)[C@H]1O[C@H]1C(=O)N(Cc1ccccc1)Cc1ccccc1	Not Active	Not Active	–	–
